Results published in ChEMBL document CHEMBL1144494, “Synthesis of diverse analogues of Oenostacin and their antibacterial activities” (Bioorg Med Chem, 2007).

What was measured:
[1] = test system: Staphylococcus epidermidis; experiment: Antibacterial activity against Staphylococcus epidermidis; format: functional, organism-based
Method in brief: (§1)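 Twofold serial broth dilution in nutrient broth across eight tubes, with broth alone as control. Each tube received 10 µl of diluted log-phase culture at a titre of 10^4 cfu/ml. Incubation at 37 °C, with growth read by turbidity. EC50 values are means of three experiments run in triplicate.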

Staphylococcus aureus = experiment: Antibacterial activity against Staphylococcus aureus; format: functional, organism-based; method in brief: as §1

Structure (SMILES)	EC50 [1]	EC50 (Staphylococcus aureus)
Oc1cccc(O)c1O [PYROGALLOL]	990 nM	490 nM
COc1cc(O)cc(C(=O)O)c1C=O	2550 nM	> 5000 nM
Cc1cc(O)cc(O)c1 [ORCINOL]	4030 nM	4030 nM
COC(=O)c1cc(O)cc(OC)c1C=O	2380 nM	4760 nM
O=C(O)/C=C/c1ccc(O)c(O)c1 [CAFFEIC ACID]	2780 nM	2780 nM
O=C(O)/C=C/c1cc(O)c(O)c(O)c1	630 nM	1260 nM
O=Cc1c(O)cc(O)cc1C(=O)O	1370 nM	> 5000 nM
CC(=O)c1cc(O)c(O)c(O)c1	1480 nM	2960 nM
COC(=O)CC/C=C/c1c(O)cc(C(=O)O)cc1O [OENOSTACIN]	120 nM	120 nM
O=C(O)CCCC(=O)c1ccc(O)c(O)c1O	1040 nM	2080 nM
Cc1cc(O)c(C=O)c(O)c1	1640 nM	1640 nM
O=C(O)c1cc(O)cc(O)c1CO	670 nM	670 nM
